T cell HTS: modulators of CD8 T cell-vesicle binding, primary screen, mouse 2C CD8+ T cells, flow cytometry. 2C CD8+ T cell-vesicle binding; hits give low values. response (vesicle binding), % at 7 µM. 330,000 tested, 0.068% active. AID 2052, 2009;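 active = response, share of CD8 T cells binding vesicles, and their 90th percentile fluorescence all below set limits, cut at about 80% in these data, passing the limit was not always enough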;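 also: values below 100% mean blocked vesicle binding to the CD8+ T cells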
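Read-out – percent CD8+ FL2 mean versus row control · System – murine 2C transgenic CD8+ T lymphocytes · Times – 1.5 h cell–vesicle binding at 37 °C, then 20 min icy labelling · Control set – naked vesicles low, QL9 vesicles with vehicle high · Detection – cytometric PE anti-B7-1 and Alexa647 anti-CD8 signals after 1% paraformaldehyde fixation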
aDG glyco act: activators of alpha-DG glycosylation, primary screen, uHTS, Pro5-aDG cells, AlphaScreen | alpha-DG glycosylation AlphaScreen (IIH6); 0% Pro5, 100% B10-LARGE cell signal | activation, % at 10 µM | 360,000 tested, 0.22% active;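 active = activation of at least 8% versus controls, or a plate z-score of at least 8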;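 also: Pro5 are CHO cells carrying HIG-tagged alpha-DG that lacks glycosylation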
CaV13 FRET inh: Disruptors of the CACNA1D IQ motif to Ca2+-dependent inactivation inhibitor domain association, primary screening, Förster resonance energy transfer in intact living …. HEK cells, CFP/YFP FRET ICDI-IQ, plate reader, 10 min; percent FRET-ratio fall versus neutral wells. 340,000 tested, 0.098% active. inhibition, % at 12.3 µM. AID 743397;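 active = mean replicate inhibition of at least 30% and at least 1% of replicates passing that level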;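 also: 0% = median of the neutral control wells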
GRK2 aptamer HTS: compounds blocking aptamer binding on GRK2 – biochemical, human GRK2, bead flow cytometry, HTS, primary screen; Beta-adrenergic receptor kinase 1 (Homo sapiens), P25098; FAM-aptamer displacement from GRK2; inhibition of aptamer binding, % at 10 µM; 330,000 tested, 0.59% active; AID 488847, 2010;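 active = inhibition of aptamer binding above 40%, roughly 3 SD of noise, on plates passing a quality check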;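 also: median bead fluorescence of bound FAM aptamer so fluorescent compounds give negative values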
procasp7 counter: procaspase-7 activators, primary screen, counter-screen for procaspase-3 activator project, biochemical, absorbance, HTS, human | Caspase-7 (Homo sapiens), P55210 | recombinant procaspase-7, Ac-DEVD-pNA absorbance 405 nm; D23A/D198A/D206A triple mutant, cannot self-cleave; scale: DMSO 0, 5 µM enzyme 100 | activation, % at 8.5 µM | 330,000 tested, 0.093% active;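 active = percent activation above the screen-wide mean plus 3 SD, cut at about 25% in these data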
Target sequence (P55210 whole entry D23A/D198A/D206A): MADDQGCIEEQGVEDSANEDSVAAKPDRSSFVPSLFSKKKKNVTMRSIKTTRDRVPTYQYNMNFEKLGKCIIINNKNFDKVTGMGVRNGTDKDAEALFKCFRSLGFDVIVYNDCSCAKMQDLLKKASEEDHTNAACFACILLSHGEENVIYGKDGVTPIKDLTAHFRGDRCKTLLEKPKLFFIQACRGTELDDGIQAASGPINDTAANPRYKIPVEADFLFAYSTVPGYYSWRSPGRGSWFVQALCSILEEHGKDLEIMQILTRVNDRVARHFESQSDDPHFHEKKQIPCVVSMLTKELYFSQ
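System: Procaspase-7 triple mutant (PC-7 D3A); measure: % activation from two-timepoint absorbance difference, scaled to controls; times: 1 h compound preincubation, 2 h substrate cleavage, 25 °C; also added: Ac-DEVD-pNA substrate, 400 µM as added; measured by: Epi-absorbance of released pNA at 405 nm, two timepoints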
procasp3 activ: activators of human procaspase-3 D3A mutant, primary screen, biochemical, absorbance, PC-3 D3A mutant, single concentration; Caspase-3 (Homo sapiens), P42574; recombinant procaspase-3 D3A, Ac-DEVD-pNA absorbance 405 nm; activation, % at 8.5 µM; 330,000 tested, 0.11% active; AID 463141, 2010;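 active = activation above the mean of all tested compounds plus 3 SD, cut at about 21% in these data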;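 also: 0% = DMSO alone and 100% = DMSO wells spiked with extra 5 µM PC-3 D3A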
Target sequence (P42574 whole entry D9A/D28A/D175A): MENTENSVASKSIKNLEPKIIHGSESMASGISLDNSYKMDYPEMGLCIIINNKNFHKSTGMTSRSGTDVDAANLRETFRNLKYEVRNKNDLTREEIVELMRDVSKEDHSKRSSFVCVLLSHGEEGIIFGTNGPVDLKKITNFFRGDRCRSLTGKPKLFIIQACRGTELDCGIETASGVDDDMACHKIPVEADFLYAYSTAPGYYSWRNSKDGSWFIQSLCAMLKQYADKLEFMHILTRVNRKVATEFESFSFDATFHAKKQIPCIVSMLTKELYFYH
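Assay system: Procaspase-3 D3A mutant, all three cleavage aspartates alanine. Buffer or medium: Zinc-free HEPES saline buffer with Triton X-100. Times: 1 h compound preincubation, 2 h substrate hydrolysis at 25 °C. Measured by: 405 nm absorbance of p-nitroaniline, reads at 0 and 120 min. Read-out basis: percent activation relative to control range. Replicates: singlicate.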
GRK2 inh confirm: GRK2 aptamer-displacing inhibitors, retest, confirmation, biochemical, cherry pick 1, bead flow cytometry; shares compounds with GRK2 aptamer HTS; aptamer displacement, % at 10 µM; bead-bound GRK2, FAM-aptamer displacement; 2,000 tested, 4% active;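 active = aptamer displacement above 40%, near three times the noise of non-fluorescent compounds, on plates passing quality checks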;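 also: negative values mostly reflect intrinsic compound fluorescence rather than true enhancement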
Aptamer quench SP: counter-screen for GRK2 aptamer inhibitors: fluorescent aptamer quenchers. fluorescence response (% of DMSO), % at 10 µM. Carboxyfluorescein RNA aptamer on beads, flow cytometry quenching; hits give low values. shares compounds with GRK2 aptamer HTS. 2,000 tested, under 10 active;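 active = compounds that quench the bead-bound fluorescent RNA probe, cutting fluorescence to under half of the solvent control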;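 also: counterscreen run without GRK2 so only probe quenching by compound is measured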
GRK2 confirm 2: GRK2 aptamer-displacing inhibitors, hit retest, confirmation, biochemical, cherry pick 2, bead flow cytometry | shares compounds with GRK2 aptamer HTS | bead-bound GRK2, FAM-aptamer displacement | inhibition of aptamer binding, % at 10 µM | 360 tested, under 10 active | AID 504782, 2011;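 active = inhibition of aptamer binding above 40%, about triple the noise seen with nonglowing compounds, on plates passing quality control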;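 also: negative values mostly come from compounds that fluoresce themselves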
FAM quench SP: counter-screen for GRK2 binding hits: quenchers of fluorescent RNA aptamer; shares compounds with GRK2 aptamer HTS; carboxyfluorescein RNA aptamer beads, flow cytometry quenching; hits give low values; fluorescence response vs DMSO, % at 10 µM; 360 tested, under 10 active; AID 588494;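 active = response vs DMSO under 50%, meaning signal dropped by over half, treated as fluorescence quencher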;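 also: labelled aptamer on streptavidin beads without GRK2 as a quench counter-screen; 100% = bead fluorescence of DMSO wells and lower means quenching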
The depositor's hits bear a star; nt = no result given. A selection: hits, their analogues and other compounds. The true share with any hit is near 1.1%.

SMILES	T cell HTS	aDG glyco act	CaV13 FRET inh	GRK2 aptamer HTS	procasp7 counter	procasp3 activ	GRK2 inh confirm	Aptamer quench SP	others
COC(=O)[C@]12C[C@H](CC(=O)NCc3ccc(C)o3)C(=O)N(CCC3=CCCCC3)C1=C[C@H](COCc1ccccc1)O[C@@H]2C	nt	nt	-9.2	nt	nt	nt	nt	nt
Cc1ccc(NC(=O)CC2S/C(=N/N=C3/NC(=O)CS3)NC2=O)cc1 (stereo not drawn)	349.6	-0.1	-5.1	91.0*	-12.2	-3.2	2.9	99.1
Nc1ccc2c3c(cccc13)C(=O)N(c1ccccc1)C2=O	nt	0.2	-111.1	nt	nt	nt	nt	nt
O=C(CCc1nc2sc3c(c2c(=O)[nH]1)CCCC3)NCCOc1ccccc1	427.5	0.2	-6.6	0.0	-5.2	-6.0	nt	nt
O=C1c2[nH]nc(-c3ccccc3)c2C(c2ccc(F)cc2)N1Cc1ccccc1 (stereo not drawn)	nt	nt	-4.3	nt	nt	nt	nt	nt
Cc1sc2ncnc(NCCCO)c2c1C	278.2	0.0	-6.3	29.0	-7.7	1.4	-2.3	102.9
O=S(=O)(Oc1ccc(C(=S)N2CCOCC2)cc1)c1ccc(Cl)cc1	196.9	0.0	-8.9	99.0*	6.0	3.9	2.8	91.0
O=C(CNC(=O)c1ccc(Cl)cc1Cl)OCC(=O)N1CCCC1	378.9	0.1	-1.8	56.0*	-0.5	2.4	1.0	98.7
Nc1ccc(C(=O)O)c(O)c1	371.3	0.0	-4.9	0.0	-3.1	9.7	nt	nt
C#Cc1ccc([C@H]2C=C(C(=O)NCc3nc4ccccc4[nH]3)O[C@@H](OCC)[C@@H]2CCCO)cc1	483.9	0.2	-5.2	4.0	-5.8	-0.3	nt	nt
Cc1cc(C)c(S(=O)(=O)Nc2cc(SCC(=O)O)c(O)c3ccccc23)cc1C	566.9	nt	nt	1.0	-8.3	-21.8	nt	nt
CC1(C)CC(NC(=S)NC2CC2)CC(C)(C)N1	379.2	1.0	-2.3	69.0*	10.1	-0.6	0.5	97.8
COC(=O)c1cc2c(c3c4cc(F)ccc4n(C(=O)c4ccccc4)c13)C(=O)N(C1CCCCC1)C2	nt	nt	-9.0	nt	nt	nt	nt	nt
CC(NC(=O)Cc1ccsc1)c1ccc(F)cc1 (stereo not drawn)	327.2	-0.2	-6.9	1.0	7.6	4.5	nt	nt
CCc1nonc1NC(=O)COc1cc(C)c(Cl)c(C)c1	419.6	0.4	-7.0	70.0*	6.3	3.0	-3.1	96.7
CCCOc1ccc(N2C(=O)CC(N(Cc3ccco3)C(=O)CC)C2=O)cc1 (stereo not drawn)	355.2	0.0	-15.6	0.0	-3.7	-8.5	nt	nt
CN(CC(=O)Nc1cccc(F)c1)C(=O)c1cc(-c2ccco2)nc2ccccc12	259.1	-0.3	-5.4	16.0	-10.1	-8.6	nt	nt
CCCC(=O)Nc1nnc(SCC(=O)N2CCCCC2)s1	359.9	0.0	-2.2	0.0	5.0	2.7	nt	nt
C[C@H]1CNC(=O)c2c(C(=O)N3CCN(c4ccccc4)CC3)ncn21	nt	nt	-3.8	nt	nt	nt	nt	nt
O=C(c1ccco1)c1cn(CC(=O)N2CCCCCC2)c2ccccc12	214.0	0.1	-2.1	0.0	-0.1	0.0	nt	nt
CCn1c(SCC(=O)N2CCOCC2)nnc1-c1ccco1	995.2	-0.1	-2.3	7.0	3.6	-0.8	nt	nt
O=C(NCc1ccccn1)c1ccc2nc(C3CCCCC3)oc2c1	934.6	-0.4	-6.8	5.0	0.9	5.6	nt	nt
Cn1nc(C(=O)NNC(=O)c2ccc(Cl)c(S(N)(=O)=O)c2)c2ccccc2c1=O	278.7	-0.2	-2.3	0.0	-1.1	4.4	nt	nt
O=C(c1ccc(CSc2nc3ccncc3[nH]2)cc1)N1CCCCCC1	270.2	0.1	-13.1	68.0*	7.3	6.5	-0.3	94.0
CC(C)NC(=O)C(=O)NC1CCCCCC1	392.8	-0.2	-4.7	54.0*	4.1	-5.0	0.2	101.2
SMILES	T cell HTS	aDG glyco act	CaV13 FRET inh	GRK2 aptamer HTS	procasp7 counter	procasp3 activ	GRK2 inh confirm	Aptamer quench SP	others
Cc1ccc(C(CNS(=O)(=O)c2ccc(Br)cc2)N2CCN(C)CC2)cc1 (stereo not drawn)	230.3	0.4	-2.0	0.0	7.3	5.8	nt	nt
COC(=O)[C@]12C[C@H](CC(=O)N3CCOCC3)C(=O)N(Cc3ccc4c(c3)OCO4)C1=C[C@H](C(C)(C)C)O[C@@H]2C	nt	nt	-10.3	nt	nt	nt	nt	nt
COc1ccc([C@H]2CC(=O)C=C(c3ccccc3Oc3ccccc3)C2)cc1	318.7	0.5	-6.1	60.0*	-2.6	-4.5	-2.0	95.4
Cc1cccc(CCNC(=O)c2cc(S(=O)(=O)N3CCCCC3)c[nH]2)c1	160.0	0.7	-7.1	1.0	-0.7	5.2	nt	nt
CC(=O)Oc1ccc(N(C(C)=O)S(=O)(=O)c2ccccc2)c2ccccc12	nt	5.7	-10.8	nt	nt	nt	nt	nt
Cc1cc(C)c(S(=O)(=O)NCCc2ccncc2)c(C)c1	189.8	0.2	-1.8	3.0	2.4	7.8	nt	nt
C=CCNC(=O)c1cc2c(=O)n3cc(C)ccc3nc2nc1NCC1CCCO1 (stereo not drawn)	272.3	nt	nt	7.0	-6.3	-6.7	nt	nt
COC(=O)C1(F)C(=O)NC(=O)NC1OC (stereo not drawn)	nt	nt	-12.2	nt	nt	nt	nt	nt
Cc1ccc(OCC(=O)NCCC2=CCCCC2)cc1	239.7	0.0	-18.9	0.0	-0.7	2.2	nt	nt
